Converted amounts (≈) assume the structure as drawn.
Key:
Staphylococcus aureus [1] = test: Antibacterial activity against Staphylococcus aureus ATCC 6538 after 24 hrs by micro dilution method; assay type: functional; conditions: ATCC 6538, 24 h
Method in brief: (§1)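 Microdilution MIC in 96-well plates. Bacterial suspensions adjusted in sterile saline to 1.0 × 10^5 CFU/ml, giving 1.0 × 10^4 cfu per well in LB broth. Compounds tested at up to 1 mg/ml. Plates incubated 24 h. MIC taken as the lowest concentration with no visible growth under a binocular microscope. OD at 655 nm was also read against a blank and the positive control. Streptomycin and ampicillin were the positive controls.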

Bacillus cereus [2] = test: Antibacterial activity against Bacillus cereus clinical isolate after 24 hrs by micro dilution method; assay type: functional; method in brief: as §1
Micrococcus flavus [3] = test: Antibacterial activity against Micrococcus flavus ATCC 10240 after 24 hrs by micro dilution method; assay type: functional; conditions: ATCC 10240, 24 h; method in brief: as §1
Listeria monocytogenes [4] = test: Antibacterial activity against Listeria monocytogenes NCTC 7973 after 24 hrs by micro dilution method; assay type: functional; conditions: NCTC 7973, 24 h; method in brief: as §1
Pseudomonas aeruginosa [5] = test: Antibacterial activity against Pseudomonas aeruginosa ATCC 27853 after 24 hrs by micro dilution method; assay type: functional; conditions: ATCC 27853, 24 h; method in brief: as §1
Enterobacter cloacae [6] = test: Antibacterial activity against Enterobacter cloacae human isolate after 24 hrs by micro dilution method; assay type: functional; method in brief: as §1
Salmonella typhimurium [7] = test: Antibacterial activity against Salmonella Typhimurium ATCC 13311 after 24 hrs by micro dilution method; assay type: functional, Salmonella enterica subsp. enterica serovar Typhimurium; conditions: Salmonella enterica, ATCC 13311, 24 h; method in brief: as §1
Escherichia coli [8] = test: Antibacterial activity against Escherichia coli ATCC 35210 after 24 hrs by micro dilution method; assay type: functional; conditions: ATCC 35210, 24 h; method in brief: as §1
Staphylococcus aureus [9] = test: Antibacterial activity against Staphylococcus aureus ATCC 6538 treated for 24 hrs followed by sub-cultivated for 72 hrs by micro dilution method; assay type: functional
Method in brief: (§2)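 2 µl from each well was serially subcultured into 100 µl fresh broth per well and incubated a further 72 h. MBC is the lowest concentration with no visible growth, taken as 99.5% killing of the original inoculum. Streptomycin and ampicillin were the positive controls.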

Bacillus cereus [10] = test: Antibacterial activity against Bacillus cereus clinical isolate treated for 24 hrs followed by sub-cultivated for 72 hrs by micro dilution method; assay type: functional; method in brief: as §2
Micrococcus flavus [11] = test: Antibacterial activity against Micrococcus flavus ATCC 10240 treated for 24 hrs followed by sub-cultivated for 72 hrs by micro dilution method; assay type: functional; method in brief: as §2
Listeria monocytogenes [12] = test: Antibacterial activity against Listeria monocytogenes NCTC 7973 treated for 24 hrs followed by sub-cultivated for 72 hrs by micro dilution method; assay type: functional; method in brief: as §2
Pseudomonas aeruginosa [13] = test: Antibacterial activity against Pseudomonas aeruginosa ATCC 27853 treated for 24 hrs followed by sub-cultivated for 72 hrs by micro dilution method; assay type: functional; method in brief: as §2
Enterobacter cloacae [14] = test: Antibacterial activity against Enterobacter cloacae human isolate treated for 24 hrs followed by sub-cultivated for 72 hrs by micro dilution method; assay type: functional; method in brief: as §2
Salmonella typhimurium [15] = test: Antibacterial activity against Salmonella Typhimurium ATCC 13311 treated for 24 hrs followed by sub-cultivated for 72 hrs by micro dilution method; assay type: functional, Salmonella enterica subsp. enterica serovar Typhimurium; conditions: Salmonella enterica; method in brief: as §2
Escherichia coli [16] = test: Antibacterial activity against Escherichia coli ATCC 35210 treated for 24 hrs followed by sub-cultivated for 72 hrs by micro dilution method; assay type: functional; method in brief: as §2
Talaromyces funiculosus [17] = test: Antifungal activity against Penicillium funiculosum ATCC 36839 after 72 hrs by serial dilution method; assay type: functional; conditions: ATCC 36839, 72 h
Method in brief: (§3)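 Modified microdilution MIC. Spores were washed from malt agar cultures with sterile 0.85% saline containing 0.1% Tween 80 and adjusted to about 1.0 × 10^5 per 100 µl well in malt broth. Compounds were dissolved in DMSO (1 mg/ml). Plates incubated 72 h at 28 °C. MIC is the lowest concentration with no visible growth under a binocular microscope. Bifonazole and ketoconazole were the references.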

Penicillium ochrochloron [18] = test: Antifungal activity against Penicillium ochrochloron ATCC 9112 after 72 hrs by serial dilution method; assay type: functional; conditions: ATCC 9112, 72 h; method in brief: as §3
Trichoderma viride [19] = test: Antifungal activity against Trichoderma viride IAM 5061 after 72 hrs by serial dilution method; assay type: functional; conditions: IAM 5061, 72 h; method in brief: as §3
Aspergillus fumigatus [20] = test: Antifungal activity against Aspergillus fumigatus human isolate after 72 hrs by serial dilution method; assay type: functional; method in brief: as §3
Aspergillus niger [21] = test: Antifungal activity against Aspergillus niger ATCC 6275 after 72 hrs by serial dilution method; assay type: functional; conditions: ATCC 6275, 72 h; method in brief: as §3
Aspergillus flavus [22] = test: Antifungal activity against Aspergillus flavus ATCC 9643 after 72 hrs by serial dilution method; assay type: functional; conditions: ATCC 9643, 72 h; method in brief: as §3
Aspergillus versicolor [23] = test: Antifungal activity against Aspergillus versicolor ATCC 11730 after 72 hrs by serial dilution method; assay type: functional; conditions: ATCC 11730, 72 h; method in brief: as §3
Fulvia fulva [24] = test: Antifungal activity against Fulvia fulva after 72 hrs by serial dilution method; assay type: functional; method in brief: as §3
Talaromyces funiculosus [25] = test: Antifungal activity against Penicillium funiculosum ATCC 36839 treated for 72 hrs followed by sub-cultivated for 5 days by serial dilution method; assay type: functional
Method in brief: (§4)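 MFC obtained after the 72 h, 28 °C malt-broth microdilution (spore inoculum about 1.0 × 10^5 per well, compounds from 1 mg/ml DMSO). 2 µl was serially subcultured into 100 µl broth per well and incubated a further 5 days at 28 °C. MFC is the lowest concentration with no visible growth, taken as 99.5% killing of the original inoculum.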

Penicillium ochrochloron [26] = test: Antifungal activity against Penicillium ochrochloron ATCC 9112 treated for 72 hrs followed by sub-cultivated for 5 days by serial dilution method; assay type: functional; method in brief: as §4
Trichoderma viride [27] = test: Antifungal activity against Trichoderma viride IAM 5061 treated for 72 hrs followed by sub-cultivated for 5 days by serial dilution method; assay type: functional; method in brief: as §4
Aspergillus fumigatus [28] = test: Antifungal activity against Aspergillus fumigatus human isolate treated for 72 hrs followed by sub-cultivated for 5 days by serial dilution method; assay type: functional; method in brief: as §4
Aspergillus niger [29] = test: Antifungal activity against Aspergillus niger ATCC 6275 treated for 72 hrs followed by sub-cultivated for 5 days by serial dilution method; assay type: functional; method in brief: as §4
Aspergillus flavus [30] = test: Antifungal activity against Aspergillus flavus ATCC 9643 treated for 72 hrs followed by sub-cultivated for 5 days by serial dilution method; assay type: functional; method in brief: as §4
Aspergillus versicolor [31] = test: Antifungal activity against Aspergillus versicolor ATCC 11730 treated for 72 hrs followed by sub-cultivated for 5 days by serial dilution method; assay type: functional; method in brief: as §4
Fulvia fulva [32] = test: Antifungal activity against Fulvia fulva treated for 72 hrs followed by sub-cultivated for 5 days by serial dilution method; assay type: functional; method in brief: as §4

Row | Structure (SMILES) | MIC (Staphylococcus aureus [1]) | MIC (Bacillus cereus [2]) | MIC (Micrococcus flavus [3]) | MIC (Listeria monocytogenes [4]) | MIC (Pseudomonas aeruginosa [5]) | MIC (Enterobacter cloacae [6]) | MIC (Salmonella typhimurium [7]) | MIC (Escherichia coli [8]) | MBC (Staphylococcus aureus [9]) | MBC (Bacillus cereus [10]) | MBC (Micrococcus flavus [11]) | MBC (Listeria monocytogenes [12]) | MBC (Pseudomonas aeruginosa [13]) | MBC (Enterobacter cloacae [14]) | MBC (Salmonella typhimurium [15]) | MBC (Escherichia coli [16]) | MIC (Talaromyces funiculosus [17]) | MIC (Penicillium ochrochloron [18]) | MIC (Trichoderma viride [19]) | MIC (Aspergillus fumigatus [20]) | other results
1 | CCCCNc1nnc(Cc2cc(OC)c(OC)cc2S(=O)(=O)N(C)C)o1 | 250 µM (≈ 99.6 µg/mL) | 250 µM (≈ 99.6 µg/mL) | 250 µM (≈ 99.6 µg/mL) | 250 µM (≈ 99.6 µg/mL) | 130 µM (≈ 51.8 µg/mL) | 630 µM (≈ 251 µg/mL) | 130 µM (≈ 51.8 µg/mL) | 630 µM (≈ 251 µg/mL) | 380 µM (≈ 151 µg/mL) | 250 µM (≈ 99.6 µg/mL) | 500 µM (≈ 199 µg/mL) | 750 µM (≈ 299 µg/mL) | 250 µM (≈ 99.6 µg/mL) | 750 µM (≈ 299 µg/mL) | 250 µM (≈ 99.6 µg/mL) | 630 µM (≈ 251 µg/mL) | 250 µM (≈ 99.6 µg/mL) | 250 µM (≈ 99.6 µg/mL) | 130 µM (≈ 51.8 µg/mL) | 130 µM (≈ 51.8 µg/mL) | MIC (Aspergillus niger [21]): 250 µM (≈ 99.6 µg/mL); MIC (Aspergillus flavus [22]): 250 µM (≈ 99.6 µg/mL); MIC (Aspergillus versicolor [23]): 250 µM (≈ 99.6 µg/mL); MIC (Fulvia fulva [24]): 130 µM (≈ 51.8 µg/mL); MFC (Talaromyces funiculosus [25]): 500 µM (≈ 199 µg/mL); MFC (Penicillium ochrochloron [26]): 750 µM (≈ 299 µg/mL); MFC (Trichoderma viride [27]): 130 µM (≈ 51.8 µg/mL); MFC (Aspergillus fumigatus [28]): 250 µM (≈ 99.6 µg/mL); MFC (Aspergillus niger [29]): 750 µM (≈ 299 µg/mL); MFC (Aspergillus flavus [30]): 750 µM (≈ 299 µg/mL); MFC (Aspergillus versicolor [31]): 750 µM (≈ 299 µg/mL); MFC (Fulvia fulva [32]): 250 µM (≈ 99.6 µg/mL)
2 | COc1cc(Cc2nnc(NC(C)(C)C)o2)c(S(=O)(=O)N(C)C)cc1OC | 250 µM (≈ 99.6 µg/mL) | 390 µM (≈ 155 µg/mL) | 250 µM (≈ 99.6 µg/mL) | 250 µM (≈ 99.6 µg/mL) | 390 µM (≈ 155 µg/mL) | 630 µM (≈ 251 µg/mL) | 130 µM (≈ 51.8 µg/mL) | 390 µM (≈ 155 µg/mL) | 500 µM (≈ 199 µg/mL) | 390 µM (≈ 155 µg/mL) | 500 µM (≈ 199 µg/mL) | 390 µM (≈ 155 µg/mL) | 390 µM (≈ 155 µg/mL) | 630 µM (≈ 251 µg/mL) | 250 µM (≈ 99.6 µg/mL) | 390 µM (≈ 155 µg/mL) | 130 µM (≈ 51.8 µg/mL) | 130 µM (≈ 51.8 µg/mL) | 60 µM (≈ 23.9 µg/mL) | 130 µM (≈ 51.8 µg/mL) | MIC (Aspergillus niger [21]): 250 µM (≈ 99.6 µg/mL); MIC (Aspergillus flavus [22]): 130 µM (≈ 51.8 µg/mL); MIC (Aspergillus versicolor [23]): 130 µM (≈ 51.8 µg/mL); MIC (Fulvia fulva [24]): 250 µM (≈ 99.6 µg/mL); MFC (Talaromyces funiculosus [25]): 250 µM (≈ 99.6 µg/mL); MFC (Penicillium ochrochloron [26]): 380 µM (≈ 151 µg/mL); MFC (Trichoderma viride [27]): 130 µM (≈ 51.8 µg/mL); MFC (Aspergillus fumigatus [28]): 250 µM (≈ 99.6 µg/mL); MFC (Aspergillus niger [29]): 380 µM (≈ 151 µg/mL); MFC (Aspergillus flavus [30]): 250 µM (≈ 99.6 µg/mL); MFC (Aspergillus versicolor [31]): 380 µM (≈ 151 µg/mL); MFC (Fulvia fulva [32]): 250 µM (≈ 99.6 µg/mL)
